Measured values published in ChEMBL document CHEMBL1148410, “Antitumor agents. 3. Design, synthesis, and biological evaluation of new pyridoisoquinolindione and dihydrothienoquinolindione derivatives with potent cytotoxic activity” (J Med Chem, 2004).
*1 amine or outer side, *2 acyl side, *3 side chain or, on linkers, in order; H or OH if unused. Where a SMILES comes first, the peptide text is derived from it. Bridges are numbered along the chain shown (N, C = ends). Roman numbers before positions name the chains, in order. [ ]: non-standard residue; d: D form. Actinocin(1to9) = Cc1c2oc3c(C)ccc(C(=O)[*:2])c3nc-2c(C(=O)[*:1])c(N)c1=O; NMeV = CN[C@H](C(=O)O)C(C)C; Sar = CNCC(=O)O

Assays:
CCRF-SB = experiment: Concentration required to reduce proliferation of human acute B-lymphoblastic (CCRF-SB) cell line by 50% as determined by the MTT method; format: functional, cell-based
Summary of the method: (§1)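 Leukemia/lymphoma cells grown in RPMI 1640 with 10% FCS, 37 °C, humidified 5% CO2. Compounds were dissolved in DMSO (200 μM initial) and serially diluted in medium. Exponentially growing cells were resuspended at 1×10^5 cells/mL with the drug dilutions. Viability was read by MTT after 96 h at 37 °C. Growth was taken as % of untreated controls, and IC50 came from linear regression. Values are the mean of three independent determinations.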

CCRF-CEM = experiment: Concentration required to reduce proliferation of CD4+ human acuteT-lymphoblastic leukemia (CCRF-CEM) cell line by 50% as determined by the MTT method; format: functional, cell-based; summary of the method: as §1
CRL-7065 cell line = experiment: Concentration required to reduce proliferation of human foreskin fibroblasts (CRL7065) cell line by 50% as determined by the MTT method; format: functional, cell-based
Summary of the method: (§2)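 Solid-tumour-derived cells (and fibroblasts) were seeded in exponential growth at 5×10^4 cells/mL and allowed to adhere for 16 h before serial drug dilutions were added (DMSO stock 200 μM, diluted in medium). MTT viability was read 4 days later. Untreated controls went through at least three rounds of multiplication. IC50 came from linear regression of % growth versus untreated control, mean of three independent determinations.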

DU-145 = experiment: Concentration required to reduce proliferation of human prostate carcinoma (DU-145) cell line by 50% as determined by the MTT method; format: functional, cell-based; summary of the method: as §2
HepG2 = experiment: Concentration required to reduce proliferation of human hepatocellular carcinoma (HepG-2) cell line by 50% as determined by the MTT method; format: functional, cell-based; summary of the method: as §2
MCF7 = experiment: Concentration required to reduce proliferation of human breast adenocarcinoma (MCF-7) cell line by 50% as determined by the MTT method; format: functional, cell-based; summary of the method: as §2
MT4 = experiment: Concentration required to reduce proliferation of CD4+ human acute T-lymphoblastic leukemia (MT-4) cell line by 50% as determined by the MTT method; format: functional, cell-based; summary of the method: as §1
WIL2-NS = experiment: Concentration required to reduce proliferation of human splenic B-lymphoblastoid (Wil2-NS) cell line by 50% as determined by the MTT method; format: functional, cell-based; summary of the method: as §1
SK-MEL-28 = experiment: Concentration required to reduce proliferation of human melanoma (SKMEL-28) cell line by 50% as determined by the MTT method; format: functional, cell-based; summary of the method: as §2
SK-MES-1 = experiment: Concentration required to reduce proliferation of human lung squamous carcinoma (SKMES-1) cell line by 50% as determined by the MTT method; format: functional, cell-based; summary of the method: as §2
KB [1] = experiment: Concentration required to reduce proliferation of KB subclones passaged in the presence of doxorubicin 0.09 uM (KBMDR) cell line by 50% as determined by the MTT method; format: functional, cell-based; details: Homo sapiens
Summary of the method: (§3)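 Adherent cultures were seeded at 5×10^4 cells/mL, attached for 16 h, then exposed to serial drug dilutions. MTT viability was read after 4 days, with controls completing at least three doublings. IC50 came from linear regression, mean ±SD of three independent determinations.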

KB [2] = experiment: Concentration required to reduce proliferation of KB human nasopharyngeal carcinoma (KBWT) cell line by 50% as determined by the MTT method; format: functional, cell-based; summary of the method: as §3
KB [3] = experiment: Concentration required to reduce proliferation of KB subclones passaged in the presence of etoposide 7 uM (KB7D) cell line by 50% as determined by the MTT method; format: functional, cell-based; details: Homo sapiens; summary of the method: as §3
KB [4] = experiment: Concentration required to reduce proliferation of KB subclones passaged in the presence of vincristine 0.02 uM (KBV20C) cell line by 50% as determined by the MTT method; details: Homo sapiens

| SMILES | IC50 (CCRF-SB) [µM] | IC50 (CCRF-CEM) [µM] | IC50 (DU-145) [µM] | IC50 (HepG2) [µM] | IC50 (MCF7) [µM] | IC50 (SK-MEL-28) [µM] | IC50 (SK-MES-1) [µM] | IC50 (KB [1]) [µM] | IC50 (KB [2]) [µM] | IC50 (KB [3]) [µM] | IC50 (KB [4]) [µM] | IC50 (CRL-7065 cell line) [µM] | IC50 (MT4) [µM] | IC50 (WIL2-NS) [µM] |
| --- | --- | --- | --- | --- | --- | --- | --- | --- | --- | --- | --- | --- | --- | --- |
| CCOC(=O)C1=CC2C(=O)c3cccnc3C(=O)C2C(c2ccc(OC)cc2)=N1 (configuration not stated) | 0.9 | 1.5 | 1.5 | 2 | 0.9 | 1 | 1.2 |  |  |  |  | 1.5 | 1 | 2.1 |
| CCOC(=O)C1=CC2C(=O)c3ncccc3C(=O)C2C(c2ccc(N(C)C)cc2)=N1 (configuration not stated) | 0.9 | 1.2 | 1 | 0.9 | 1 | 0.9 | 1 |  |  |  |  |  | 0.9 | 1.4 |
| CCOC(=O)C1(N)CSC2=C1C(=O)c1ncccc1C2=O (configuration not stated) | 0.01 | 0.07 | 0.08 | 0.6 | 0.2 | 0.2 | 0.1 |  |  |  |  | 0.09 | 0.02 | 0.06 |
| CCOC(=O)C1=CC2C(=O)c3cccnc3C(=O)C2C(c2ccc(N(C)C)cc2)=N1 (configuration not stated) | 2.2 | 2.3 | 1.9 | 2.2 | 1.6 | 1.9 | 1.8 |  |  |  |  |  | 2 | 2.5 |
| CCOC(=O)C1(N)CSC2=C1C(=O)c1cccnc1C2=O (configuration not stated) | 0.6 | 2 | 1.2 | 0.5 | 0.5 | 1.1 | 0.9 |  |  |  |  | 1.7 | 0.5 | 3.1 |
| CCOC(=O)C1=CC2C(=O)c3cccnc3C(=O)C2C(c2ccc([N+](=O)[O-])cc2)=N1 (configuration not stated) | 0.015 | 0.23 | 0.1 | 0.5 | 0.2 | 0.2 | 0.08 |  |  |  |  |  | 0.01 | 0.03 |
| Cc1c2oc3c(C)ccc(C(=O)N[C@@H]4C(=O)N[C@H](C(C)C)C(=O)N5CCC[C@H]5C(=O)N(C)CC(=O)N(C)[C@@H](C(C)C)C(=O)O[C@@H]4C)c3nc-2c(C(=O)N[C@@H]2C(=O)N[C@H](C(C)C)C(=O)N3CCC[C@H]3C(=O)N(C)CC(=O)N(C)[C@@H](C(C)C)C(=O)O[C@@H]2C)c(N)c1=O [DACTINOMYCIN] (I: T[dV]P[Sar][NMeV] / II: T[dV]P[Sar][NMeV]; ester I:1-I:C, II:1-II:C; linker I:N-II:N via Actinocin(1to9)) |  |  |  |  |  |  |  | 0.2 | 0.004 | 0.2 | 0.05 |  |  |  |
| COc1cc([C@@H]2c3cc4c(cc3[C@@H](O[C@@H]3O[C@@H]5CO[C@@H](C)O[C@H]5[C@H](O)[C@H]3O)[C@H]3COC(=O)[C@H]23)OCO4)cc(OC)c1O [ETOPOSIDE] |  |  |  |  |  |  |  | > 20 | 0.8 | > 20 | 2.4 |  |  |  |
| CC[C@]1(O)C[C@H]2CN(CCc3c([nH]c4ccccc34)[C@@](C(=O)OC)(c3cc4c(cc3OC)N(C=O)[C@H]3[C@@](O)(C(=O)OC)[C@H](OC(C)=O)[C@]5(CC)C=CCN6CC[C@]43[C@@H]65)C2)C1 [VINCRISTINE] |  |  |  |  |  |  |  | 1 | 0.004 |  | 0.2 |  |  |  |

More lines, main results first:

| IC50 (CCRF-SB) [µM] | IC50 (CCRF-CEM) [µM] | IC50 (DU-145) [µM] | IC50 (HepG2) [µM] | IC50 (MCF7) [µM] | IC50 (SK-MEL-28) [µM] | IC50 (SK-MES-1) [µM] | IC50 (KB [1]) [µM] | IC50 (KB [2]) [µM] | IC50 (KB [3]) [µM] | IC50 (KB [4]) [µM] | SMILES | IC50 (CRL-7065 cell line) [µM] | IC50 (MT4) [µM] | IC50 (WIL2-NS) [µM] |
| --- | --- | --- | --- | --- | --- | --- | --- | --- | --- | --- | --- | --- | --- | --- |
| 0.09 | 0.02 | 1 | 0.9 | 1 | 0.2 | 1 |  |  |  |  | CCOC(=O)C1=CC2C(=O)c3ncccc3C(=O)C2C(c2ccc(C)cc2)=N1 (configuration not stated) | 0.07 | 0.3 | 0.03 |
| 0.7 | 0.8 | 1.5 | 2 | 0.5 | 0.8 | 0.5 |  |  |  |  | CCOC(=O)C1=CC2C(=O)c3cccnc3C(=O)C2C(c2ccc(Cl)cc2)=N1 (configuration not stated) | 0.9 | 0.7 | 2 |
| 0.8 | 1.3 | 1.3 | 2.3 | 0.6 | 0.9 | 0.5 |  |  |  |  | CCOC(=O)C1=CC2C(=O)c3cccnc3C(=O)C2C(c2ccc(Br)cc2)=N1 (configuration not stated) | 1.3 | 0.7 | 2.1 |
| 0.002 | 0.05 | 0.01 | 0.07 | 0.08 | 0.001 | 0.01 | 0.3 | 0.08 | 0.4 | 0.2 | CCOC(=O)C1=CC2C(=O)c3ncccc3C(=O)C2C(c2ccc([N+](=O)[O-])cc2)=N1 (configuration not stated) |  | 0.001 | 0.001 |
| 0.6 | 0.7 | 1 | 1 | 0.3 | 0.8 | 0.3 |  |  |  |  | CCOC(=O)C1=CC2C(=O)c3cccnc3C(=O)C2C(c2ccccc2)=N1 (configuration not stated) |  | 0.7 | 1 |
| 1 | 1 | 1.9 | 1.9 | 1.6 | 1.3 | 1.2 |  |  |  |  | CCOC(=O)C1=CC2C(=O)c3cccnc3C(=O)C2C(c2ccc(C)cc2)=N1 (configuration not stated) |  | 1 | 2.5 |
| 0.1 | 0.1 | 1.5 | 1 | 1.5 | 0.3 | 1.6 |  |  |  |  | CCOC(=O)C1=CC2C(=O)c3ncccc3C(=O)C2C(c2ccc(OC)cc2)=N1 (configuration not stated) |  | 0.4 | 0.09 |
| 0.007 | 0.15 | 0.03 | 0.4 | 0.3 | 0.2 | 0.05 |  |  |  |  | CCOC(=O)C1=CC2C(=O)c3ncccc3C(=O)C2C(c2ccc(Cl)cc2)=N1 (configuration not stated) | 0.04 | 0.006 | 0.01 |
| 0.01 | 0.2 | 1.5 | 2 | 0.5 | 0.8 | 0.5 |  |  |  |  | CCOC(=O)C1=CC2C(=O)c3ncccc3C(=O)C2C(c2ccccc2)=N1 (configuration not stated) |  | 0.015 | 0.02 |
| 0.01 | 0.2 | 0.05 | 0.3 | 0.2 | 0.2 | 0.09 |  |  |  |  | CCOC(=O)C1=CC2C(=O)c3ncccc3C(=O)C2C(c2ccc(Br)cc2)=N1 (configuration not stated) | 0.05 | 0.01 | 0.02 |
